Legend:
[1] = Metabolic stability in human serum assessed as full length product remaining after 10 mins by HPLC; format: ADME, cell-free; conditions: read-out: Stability
In short: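 About 0.5 A260 units compound in 1% human serum in PBS, 37 °C; aliquot taken at 10 min, analysed by anion-exchange HPLC for percent intact full-length product.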

[2] = biological target: T1, Toll-like receptor 8 (Homo sapiens) (UniProt Q9NR97); assay: Activation of human TLR8 expressed in HEK293XL assessed as fold induction of NF-kappaB activity at 50 ug/ml after 18 hrs by reporter gene assay relative to control
T1 sequence (whole entry): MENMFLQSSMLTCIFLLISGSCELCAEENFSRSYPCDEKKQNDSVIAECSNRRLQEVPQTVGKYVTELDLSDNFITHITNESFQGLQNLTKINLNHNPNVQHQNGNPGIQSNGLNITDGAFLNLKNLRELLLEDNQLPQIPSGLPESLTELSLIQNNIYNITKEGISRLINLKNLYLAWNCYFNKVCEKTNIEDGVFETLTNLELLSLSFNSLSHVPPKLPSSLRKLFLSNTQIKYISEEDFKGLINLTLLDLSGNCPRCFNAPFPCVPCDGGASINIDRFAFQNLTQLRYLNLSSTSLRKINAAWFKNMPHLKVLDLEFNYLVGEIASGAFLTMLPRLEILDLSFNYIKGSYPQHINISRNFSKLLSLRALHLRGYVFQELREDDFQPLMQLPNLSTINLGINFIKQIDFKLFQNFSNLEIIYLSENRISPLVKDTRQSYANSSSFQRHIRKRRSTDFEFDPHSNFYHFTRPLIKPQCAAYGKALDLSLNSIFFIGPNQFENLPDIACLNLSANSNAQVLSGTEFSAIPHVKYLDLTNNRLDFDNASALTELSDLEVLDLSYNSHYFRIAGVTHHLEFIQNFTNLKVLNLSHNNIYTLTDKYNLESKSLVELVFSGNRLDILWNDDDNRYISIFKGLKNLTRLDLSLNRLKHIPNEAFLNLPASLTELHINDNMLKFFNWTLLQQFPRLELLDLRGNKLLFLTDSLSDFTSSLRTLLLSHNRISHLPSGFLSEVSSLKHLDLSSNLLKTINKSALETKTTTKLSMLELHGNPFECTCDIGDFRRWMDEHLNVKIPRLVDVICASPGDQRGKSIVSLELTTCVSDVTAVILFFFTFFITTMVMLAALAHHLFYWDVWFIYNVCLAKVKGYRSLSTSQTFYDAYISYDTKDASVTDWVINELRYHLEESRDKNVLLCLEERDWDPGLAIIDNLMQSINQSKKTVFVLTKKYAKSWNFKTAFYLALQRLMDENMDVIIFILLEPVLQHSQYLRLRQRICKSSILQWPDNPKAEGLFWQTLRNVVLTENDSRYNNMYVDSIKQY
In short: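 HEK293 cells stably expressing human TLR7 or TLR8, transiently transfected with SEAP reporter plasmid; medium replaced, SIMRA compounds added, 18 h incubation. Supernatant SEAP measured by QuantiBlue; expressed as fold increase in NF-κB activity over PBS control. Tabulated data at 50 μg/mL, representative of three independent experiments.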

| remaining at 10 min [1] | fold change (FC) [2] | Structure (SMILES) |
| --- | --- | --- |
| 75% | 0.6 | Nc1ccn([C@@H]2O[C@H](CO)[C@@H](OP(=O)(S)OC[C@H]3O[C@@H](n4ccc(=O)[nH]c4=O)[C@H](O)[C@@H]3OP(=O)(S)OC[C@H]3O[C@@H](n4ccc5c(=O)[nH]c(N)nc54)[C@H](O)[C@@H]3OP(=O)(S)OC[C@H]3O[C@@H](n4cnc5c(N)ncnc54)[C@H](O)[C@@H]3OP(=O)(S)OC[C@H]3O[C@@H](n4ccc(N)nc4=O)[C@H](O)[C@@H]3OP(=O)(S)OC[C@H]3O[C@@H](n4ccc5c(=O)[nH]c(N)nc54)[C@H](O)[C@@H]3OP(=O)(S)OC[C@H]3O[C@@H](n4cnc5c(N)ncnc54)[C@H](O)[C@@H]3OP(=O)(S)OC[C@H]3O[C@@H](n4ccc5c(=O)[nH]c(N)nc54)[C@H](O)[C@@H]3OP(=O)(S)OC[C@H]3O[C@@H](n4ccc(N)nc4=O)[C@H](O)[C@@H]3OP(=O)(S)OC[C@H]3O[C@@H](n4ccc(=O)[nH]c4=O)[C@H](O)[C@@H]3OP(=O)(S)OC[C@H]3O[C@@H](n4ccc(=O)[nH]c4=O)[C@H](O)[C@@H]3OP(=O)(S)OCC(O)COP(=O)(S)O[C@H]3[C@@H](O)[C@H](n4ccc(=O)[nH]c4=O)O[C@@H]3COP(=O)(S)O[C@H]3[C@@H](O)[C@H](n4ccc(=O)[nH]c4=O)O[C@@H]3COP(=O)(S)O[C@H]3[C@@H](O)[C@H](n4ccc(N)nc4=O)O[C@@H]3COP(=O)(S)O[C@H]3[C@@H](O)[C@H](n4ccc5c(=O)[nH]c(N)nc54)O[C@@H]3COP(=O)(S)O[C@H]3[C@@H](O)[C@H](n4cnc5c(N)ncnc54)O[C@@H]3COP(=O)(S)O[C@H]3[C@@H](O)[C@H](n4ccc5c(=O)[nH]c(N)nc54)O[C@@H]3COP(=O)(S)O[C@H]3[C@@H](O)[C@H](n4ccc(N)nc4=O)O[C@@H]3COP(=O)(S)O[C@H]3[C@@H](O)[C@H](n4cnc5c(N)ncnc54)O[C@@H]3COP(=O)(S)O[C@H]3[C@@H](O)[C@H](n4ccc5c(=O)[nH]c(N)nc54)O[C@@H]3COP(=O)(S)O[C@H]3[C@@H](O)[C@H](n4ccc(=O)[nH]c4=O)O[C@@H]3COP(=O)(S)O[C@H]3[C@@H](O)[C@H](n4ccc(N)nc4=O)O[C@@H]3CO)[C@H]2O)c(=O)n1 (stereo partly drawn) |
| 76% | 0.6 | Nc1ccn([C@@H]2O[C@H](COP(=O)(S)O[C@H]3[C@@H](O)[C@H](n4cnc5c(N)ncnc54)O[C@@H]3COP(=O)(S)O[C@H]3[C@@H](O)[C@H](n4cnc5c(N)ncnc54)O[C@@H]3CO)[C@@H](OP(=O)(S)OC[C@H]3O[C@@H](n4ccc(=O)[nH]c4=O)[C@H](O)[C@@H]3OP(=O)(S)OC[C@H]3O[C@@H](n4ccc5c(=O)[nH]c(N)nc54)[C@H](O)[C@@H]3OP(=O)(S)OC[C@H]3O[C@@H](n4cnc5c(N)ncnc54)[C@H](O)[C@@H]3OP(=O)(S)OC[C@H]3O[C@@H](n4cnc5c(N)ncnc54)[C@H](O)[C@@H]3OP(=O)(S)OC[C@H]3O[C@@H](n4ccc5c(=O)[nH]c(N)nc54)[C@H](O)[C@@H]3OP(=O)(S)OC[C@H]3O[C@@H](n4ccc(N)nc4=O)[C@H](O)[C@@H]3OP(=O)(S)OC[C@H]3O[C@@H](n4ccc(=O)[nH]c4=O)[C@H](O)[C@@H]3OP(=O)(S)OC[C@H]3O[C@@H](n4ccc5c(=O)[nH]c(N)nc54)[C@H](O)[C@@H]3OP(=O)(S)OCC(O)COP(=O)(S)O[C@H]3[C@@H](O)[C@H](n4ccc5c(=O)[nH]c(N)nc54)O[C@@H]3COP(=O)(S)O[C@H]3[C@@H](O)[C@H](n4ccc(=O)[nH]c4=O)O[C@@H]3COP(=O)(S)O[C@H]3[C@@H](O)[C@H](n4ccc(N)nc4=O)O[C@@H]3COP(=O)(S)O[C@H]3[C@@H](O)[C@H](n4ccc5c(=O)[nH]c(N)nc54)O[C@@H]3COP(=O)(S)O[C@H]3[C@@H](O)[C@H](n4cnc5c(N)ncnc54)O[C@@H]3COP(=O)(S)O[C@H]3[C@@H](O)[C@H](n4cnc5c(N)ncnc54)O[C@@H]3COP(=O)(S)O[C@H]3[C@@H](O)[C@H](n4ccc5c(=O)[nH]c(N)nc54)O[C@@H]3COP(=O)(S)O[C@H]3[C@@H](O)[C@H](n4ccc(=O)[nH]c4=O)O[C@@H]3COP(=O)(S)O[C@H]3[C@@H](O)[C@H](n4ccc(N)nc4=O)O[C@@H]3COP(=O)(S)O[C@H]3[C@@H](O)[C@H](n4cnc5c(N)ncnc54)O[C@@H]3COP(=O)(S)O[C@H]3[C@@H](O)[C@H](n4cnc5c(N)ncnc54)O[C@@H]3CO)[C@H]2O)c(=O)n1 (stereo partly drawn) |
| 82% | 1 | Nc1ccn([C@@H]2O[C@H](COP(=O)(S)O[C@H]3[C@@H](O)[C@H](n4cnc5c(N)ncnc54)O[C@@H]3COP(=O)(S)O[C@H]3[C@@H](O)[C@H](n4cnc5c(N)ncnc54)O[C@@H]3CO)[C@@H](OP(=O)(S)OC[C@H]3O[C@@H](n4ccc(=O)[nH]c4=O)[C@H](O)[C@@H]3OP(=O)(S)OC[C@H]3O[C@@H](n4ccc(=O)[nH]c4=O)[C@H](O)[C@@H]3OP(=O)(S)OC[C@H]3O[C@@H](n4ccc5c(=O)[nH]c(N)nc54)[C@H](O)[C@@H]3OP(=O)(S)OC[C@H]3O[C@@H](n4cnc5c(N)ncnc54)[C@H](O)[C@@H]3OP(=O)(S)OC[C@H]3O[C@@H](n4ccc5c(=O)[nH]c(N)nc54)[C@H](O)[C@@H]3OP(=O)(S)OC[C@H]3O[C@@H](n4ccc(N)nc4=O)[C@H](O)[C@@H]3OP(=O)(S)OC[C@H]3O[C@@H](n4ccc(=O)[nH]c4=O)[C@H](O)[C@@H]3OP(=O)(S)OC[C@H]3O[C@@H](n4ccc(=O)[nH]c4=O)[C@H](O)[C@@H]3OP(=O)(S)OCC(O)COP(=O)(S)O[C@H]3[C@@H](O)[C@H](n4ccc(=O)[nH]c4=O)O[C@@H]3COP(=O)(S)O[C@H]3[C@@H](O)[C@H](n4ccc(=O)[nH]c4=O)O[C@@H]3COP(=O)(S)O[C@H]3[C@@H](O)[C@H](n4ccc(N)nc4=O)O[C@@H]3COP(=O)(S)O[C@H]3[C@@H](O)[C@H](n4ccc5c(=O)[nH]c(N)nc54)O[C@@H]3COP(=O)(S)O[C@H]3[C@@H](O)[C@H](n4cnc5c(N)ncnc54)O[C@@H]3COP(=O)(S)O[C@H]3[C@@H](O)[C@H](n4ccc5c(=O)[nH]c(N)nc54)O[C@@H]3COP(=O)(S)O[C@H]3[C@@H](O)[C@H](n4ccc(=O)[nH]c4=O)O[C@@H]3COP(=O)(S)O[C@H]3[C@@H](O)[C@H](n4ccc(=O)[nH]c4=O)O[C@@H]3COP(=O)(S)O[C@H]3[C@@H](O)[C@H](n4ccc(N)nc4=O)O[C@@H]3COP(=O)(S)O[C@H]3[C@@H](O)[C@H](n4cnc5c(N)ncnc54)O[C@@H]3COP(=O)(S)O[C@H]3[C@@H](O)[C@H](n4cnc5c(N)ncnc54)O[C@@H]3CO)[C@H]2O)c(=O)n1 (stereo partly drawn) |
| 79% | 2.4 | Nc1ccn([C@@H]2O[C@H](COP(=O)(S)O[C@H]3[C@@H](O)[C@H](n4cnc5c(N)ncnc54)O[C@@H]3CO)[C@@H](OP(=O)(S)OC[C@H]3O[C@@H](n4ccc(=O)[nH]c4=O)[C@H](O)[C@@H]3OP(=O)(S)OC[C@H]3O[C@@H](n4ccc5c(=O)[nH]c(N)nc54)[C@H](O)[C@@H]3OP(=O)(S)OC[C@H]3O[C@@H](n4cnc5c(N)ncnc54)[C@H](O)[C@@H]3OP(=O)(S)OC[C@H]3O[C@@H](n4ccc5c(=O)[nH]c(N)nc54)[C@H](O)[C@@H]3OP(=O)(S)OC[C@H]3O[C@@H](n4cnc5c(N)ncnc54)[C@H](O)[C@@H]3OP(=O)(S)OC[C@H]3O[C@@H](n4ccc5c(=O)[nH]c(N)nc54)[C@H](O)[C@@H]3OP(=O)(S)OC[C@H]3O[C@@H](n4ccc(N)nc4=O)[C@H](O)[C@@H]3OP(=O)(S)OC[C@H]3O[C@@H](n4ccc(=O)[nH]c4=O)[C@H](O)[C@@H]3OP(=O)(S)OC[C@H]3O[C@@H](n4ccc(=O)[nH]c4=O)[C@H](O)[C@@H]3OP(=O)(S)OCC(O)COP(=O)(S)O[C@H]3[C@@H](O)[C@H](n4ccc(=O)[nH]c4=O)O[C@@H]3COP(=O)(S)O[C@H]3[C@@H](O)[C@H](n4ccc(=O)[nH]c4=O)O[C@@H]3COP(=O)(S)O[C@H]3[C@@H](O)[C@H](n4ccc(N)nc4=O)O[C@@H]3COP(=O)(S)O[C@H]3[C@@H](O)[C@H](n4ccc5c(=O)[nH]c(N)nc54)O[C@@H]3COP(=O)(S)O[C@H]3[C@@H](O)[C@H](n4cnc5c(N)ncnc54)O[C@@H]3COP(=O)(S)O[C@H]3[C@@H](O)[C@H](n4ccc5c(=O)[nH]c(N)nc54)O[C@@H]3COP(=O)(S)O[C@H]3[C@@H](O)[C@H](n4cnc5c(N)nc(N)nc54)O[C@@H]3COP(=O)(S)O[C@H]3[C@@H](O)[C@H](n4ccc5c(=O)[nH]c(N)nc54)O[C@@H]3COP(=O)(S)O[C@H]3[C@@H](O)[C@H](n4ccc(=O)[nH]c4=O)O[C@@H]3COP(=O)(S)O[C@H]3[C@@H](O)[C@H](n4ccc(N)nc4=O)O[C@@H]3COP(=O)(S)O[C@H]3[C@@H](O)[C@H](n4cnc5c(N)ncnc54)O[C@@H]3CO)[C@H]2O)c(=O)n1 (stereo partly drawn) |

— ChEMBL document CHEMBL1154352, “Toll-like receptor 7 selective synthetic oligoribonucleotide agonists: synthesis and structure-activity relationship studies” (J Med Chem, 2009)
